The text below walks through data of ChEMBL document CHEMBL2439981, “Design, synthesis, and biological evaluation of bone-targeted proteasome inhibitors for multiple myeloma” (Bioorg Med Chem Lett, 2013).

What all share (format): functional, cell-based
One test concerns RPMI-8226. Nature of the test: Cytotoxicity against human RPMI8226 cells after 48 to 72 hrs by SRB assay. The essentials:
(§1)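 Cells seeded in triplicate at 3,000 per well in RPMI with 10% fetal bovine serum; drugs added after 24 h at six or more concentrations (1–18 nM in the dose-response figure). Exposure 72 h per methods and figure legend, 48 h per table footnote. Sulforhodamine B colorimetric read-out. IC50 from growth-inhibition curve, mean ±SD of at least 3 independent experiments.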

The test system of the next test is 5TGM1. Nature of the test: (§2) Cytotoxicity against mouse 5TGM1 cells after 48 to 72 hrs by SRB assay. Put shortly: as §1
The nature of test [1]: as §2. Put shortly:
as §1

SMILES strings stand for the structures.

In the case of `CC(C)C[C@H](NC(=O)[C@H](CC(C)C)NC(=O)[C@H](CC(C)C)NC(=O)OCc1ccccc1)B(O)O`, the IC50 with RPMI-8226 was determined as 13.8 nM; in test [1] it was 9.18 nM. The inhibition entry in the test with RPMI-8226 and in the test on 5TGM1 was “Dose-dependent effect” each time.
As to `CC(C)C[C@H](NC(=O)[C@H](CC(C)C)NC(=O)[C@H](CC(C)C)NC(=O)OCc1ccc(C(=O)NCCCC(O)(P(=O)(O)O)P(=O)(O)O)cc1)B(O)O`, the IC50 turned out to be 12.5 nM in the test with RPMI-8226 and 4.89 nM in test [1]. Besides, the inhibition result in the test with RPMI-8226 and in the test with 5TGM1 was “Dose-dependent effect” in each case.
In the case of `CC(C)C[C@H](NC(=O)[C@H](Cc1ccccc1)NC(=O)c1cnc(C(=O)NCCCC(O)(P(=O)(O)O)P(=O)(O)O)cn1)B(O)O`, the IC50 turned out to be 10.2 nM in the test on RPMI-8226 and 7.59 nM in test [1]. Besides, the inhibition result in the test with RPMI-8226 and with 5TGM1 was “Dose-dependent effect” throughout.
Turning to `CC(C)C[C@H](NC(=O)[C@H](Cc1ccc(OCCCC(=O)NCCCC(O)(P(=O)(O)O)P(=O)(O)O)cc1)NC(=O)c1cnccn1)B(O)O`, the concentration for half-maximal inhibition (IC50) with RPMI-8226 was 11.5 nM; in test [1] it was 9.39 nM. Further, the inhibition result in the test with RPMI-8226 and with 5TGM1 was “Dose-dependent effect” throughout.
Regarding `CC(C)C[C@H](NC(=O)[C@H](Cc1ccccc1)NC(=O)c1cnccn1)B(O)O` [BORTEZOMIB], the 50% inhibitory concentration (IC50) amounted to 9.5 nM in the test on RPMI-8226 and 6.78 nM in test [1]. In addition, the inhibition entry in the test with RPMI-8226 and with 5TGM1 was “Dose-dependent effect” in each case.
